Reference: article PMC7935786 (Cancer Science, 2021)
Where “and” joins values, the source holds several entries; their conditions need not be identical. Equal values may be shown once. Entries after “also recorded” stand apart in the source; their conditions may differ.

Tested on: Japanese patients with relapsed or refractory B‐NHL
Test: Phase I study: safety, adverse events and DLT
Assay type: in vivo, human
Method in brief: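 Patients received 800 mg orally once in a 4-day cycle 0, then 800 mg BID in 28-day cycles; reduction to 600 then 400 mg BID permitted. AEs graded by CTCAE v4.03, with hematology, chemistry, urinalysis, vital signs, 12-lead ECG and LVEF by echo/MUGA. DLT assessed over cycles 0–1 in patients completing both with ≥75% cycle-1 compliance, or having DLT. Safety set: ≥1 dose.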

## CCN(c1cc(-c2ccc(CN3CCOCC3)cc2)cc(C(=O)NCc2c(C)cc(C)[nH]c2=O)c1C)C1CCOCC1 [Tazemetostat]
800 mg BID, n = 7
  Anemia, all TEAEs, Grade ≥3: 1 (14.3) patients (%)
  Anemia, all TEAEs, all grades: 2 (28.6) patients (%)
  Anemia, treatment‐related TEAEs, Grade ≥3: 1 (14.3) patients (%)
  Anemia, treatment‐related TEAEs, all grades: 2 (28.6) patients (%)
  Blood creatinine increased, all TEAEs, Grade ≥3: 0 (0.0) patients (%)
  Blood creatinine increased, all TEAEs, all grades: 2 (28.6) patients (%)
  Blood creatinine increased, treatment‐related TEAEs, Grade ≥3: 0 (0.0) patients (%)
  Blood creatinine increased, treatment‐related TEAEs, all grades: 1 (14.3) patients (%)
  Constipation, all TEAEs, Grade ≥3: 0 (0.0) patients (%)
  Constipation, all TEAEs, all grades: 3 (42.9) patients (%)
  Constipation, treatment‐related TEAEs, Grade ≥3: 0 (0.0) patients (%)
  Constipation, treatment‐related TEAEs, all grades: 1 (14.3) patients (%)
  Dry eye, all TEAEs, Grade ≥3: 0 (0.0) patients (%)
  Dry eye, all TEAEs, all grades: 2 (28.6) patients (%)
  Dry eye, treatment‐related TEAEs, Grade ≥3: 0 (0.0) patients (%)
  Dry eye, treatment‐related TEAEs, all grades: 0 (0.0) patients (%)
  Dry skin, all TEAEs, Grade ≥3: 0 (0.0) patients (%)
  Dry skin, all TEAEs, all grades: 2 (28.6) patients (%)
  Dry skin, treatment‐related TEAEs, Grade ≥3: 0 (0.0) patients (%)
  Dry skin, treatment‐related TEAEs, all grades: 2 (28.6) patients (%)
  Dysgeusia, all TEAEs, Grade ≥3: 0 (0.0) patients (%)
  Dysgeusia, all TEAEs, all grades: 3 (42.9) patients (%)
  Dysgeusia, treatment‐related TEAEs, Grade ≥3: 0 (0.0) patients (%)
  Dysgeusia, treatment‐related TEAEs, all grades: 3 (42.9) patients (%)
  Fatigue, all TEAEs, Grade ≥3: 1 (14.3) patients (%)
  Fatigue, all TEAEs, all grades: 2 (28.6) patients (%)
  Fatigue, treatment‐related TEAEs, Grade ≥3: 1 (14.3) patients (%)
  Fatigue, treatment‐related TEAEs, all grades: 2 (28.6) patients (%)
  Insomnia, all TEAEs, Grade ≥3: 0 (0.0) patients (%)
  Insomnia, all TEAEs, all grades: 2 (28.6) patients (%)
  Insomnia, treatment‐related TEAEs, Grade ≥3: 0 (0.0) patients (%)
  Insomnia, treatment‐related TEAEs, all grades: 1 (14.3) patients (%)
  Leukopenia, all TEAEs, Grade ≥3: 1 (14.3) patients (%)
  Leukopenia, all TEAEs, all grades: 2 (28.6) patients (%)
  Leukopenia, treatment‐related TEAEs, Grade ≥3: 0 (0.0) patients (%)
  Leukopenia, treatment‐related TEAEs, all grades: 1 (14.3) patients (%)
  Muscle spasms, all TEAEs, Grade ≥3: 0 (0.0) patients (%)
  Muscle spasms, all TEAEs, all grades: 2 (28.6) patients (%)
  Muscle spasms, treatment‐related TEAEs, Grade ≥3: 0 (0.0) patients (%)
  Muscle spasms, treatment‐related TEAEs, all grades: 2 (28.6) patients (%)
  Nasopharyngitis, all TEAEs, Grade ≥3: 0 (0.0) patients (%)
  Nasopharyngitis, all TEAEs, all grades: 5 (71.4) patients (%)
  Nasopharyngitis, treatment‐related TEAEs, Grade ≥3: 0 (0.0) patients (%)
  Nasopharyngitis, treatment‐related TEAEs, all grades: 0 (0.0) patients (%)
  Neutropenia, all TEAEs, Grade ≥3: 1 (14.3) patients (%)
  Neutropenia, all TEAEs, all grades: 2 (28.6) patients (%)
  Neutropenia, treatment‐related TEAEs, Grade ≥3: 0 (0.0) patients (%)
  Neutropenia, treatment‐related TEAEs, all grades: 1 (14.3) patients (%)
  Rash, all TEAEs, Grade ≥3: 0 (0.0) patients (%)
  Rash, all TEAEs, all grades: 2 (28.6) patients (%)
  Rash, treatment‐related TEAEs, Grade ≥3: 0 (0.0) patients (%)
  Rash, treatment‐related TEAEs, all grades: 2 (28.6) patients (%)
  Stomatitis, all TEAEs, Grade ≥3: 0 (0.0) patients (%)
  Stomatitis, all TEAEs, all grades: 2 (28.6) patients (%)
  Stomatitis, treatment‐related TEAEs, Grade ≥3: 0 (0.0) patients (%)
  Stomatitis, treatment‐related TEAEs, all grades: 2 (28.6) patients (%)
  Thrombocytopenia, all TEAEs, Grade ≥3: 2 (28.6) patients (%)
  Thrombocytopenia, all TEAEs, all grades: 3 (42.9) patients (%)
  Thrombocytopenia, treatment‐related TEAEs, Grade ≥3: 2 (28.6) patients (%)
  Thrombocytopenia, treatment‐related TEAEs, all grades: 3 (42.9) patients (%)
Cycles 0 and 1, six evaluable patients, 800 mg BID
  dose‐limiting toxicity (DLT): No DLTs; also recorded: did not observe any DLT
N = 7
  AE anemia: 29%
  AE constipation: 42.9%
  AE dry skin: 29%
  AE dysgeusia: 42.9% and 43%
  AE fatigue: 29%
  AE leading to dose reduction: 14.3%
  AE nasopharyngitis: 71.4%
  AE rash: 29%
  AE stomatitis: 29%
  AE thrombocytopenia: 42.9% and 43%
  AEs leading to dose interruption: 57.1%
